Measurements as given in ChEMBL document CHEMBL4406862, “Chalcone derivatives targeting mitosis: synthesis, evaluation of antitumor activity and lipophilicity” (Eur J Med Chem, 2019).
Calls of active or inactive are those of the source. The rule behind the calls is not given here.

Legend:
MCF7 = test: Antiproliferative activity against human MCF7 cells assessed as reduction in cell viability incubated for 48 hrs by sulforhodamine B assay; type: functional; conditions: MCF7, 48 h
How it was run: (§1)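 Cells in RPMI-1640 with 5% FBS, 37 °C, 5% CO2; seeded 0.05×10^6 cells/well, 24 h, then two-fold serial dilutions from 0 to 150 μM (DMSO up to 0.25%) for 48 h. TCA fixation, SRB stain 30 min, dye solubilized in 10 mM Tris, absorbance 515 nm. GI50 from dose-response curve; mean ± SD, at least three independent experiments in duplicate.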

[1] = Antiproliferative activity against human A375-C5 cells assessed as reduction in cell viability incubated for 48 hrs by sulforhodamine B assay; type: functional; conditions: A375-C5, 48 h; how it was run: as §1
NCI-H460 [2] = test: Antiproliferative activity against human NCI-H460 cells assessed as reduction in cell viability incubated for 48 hrs by sulforhodamine B assay; type: functional; conditions: NCI-H460, 48 h; how it was run: as §1
[3] = Lipophilicity, log k of compound in DMPC/buffer incubated for 30 mins by spectrophotometry; type: physicochemical; conditions: 0.5 h
How it was run: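 DMPC liposomes made by thin-film hydration in HEPES buffer, extruded at 40 °C. Fixed compound concentration with DMPC 50–1000 μM, incubated 30 min at 37 °C, pH 7.4; spectra 250–500 nm against compound-free references. Second-derivative values fitted (nonlinear least squares) versus lipid concentration to give Kp; lipid molar volume 0.66 L mol⁻¹; mean ± SD of at least three experiments.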

[4] = n-Octanol/water partition coefficient, log P of the compound incubated for 30 mins by spectrophotometry; type: physicochemical
NCI-H460 [5] = test: Induction of mitotic arrest in human NCI-H460 cells assessed as accumulation of bright round shape cells at 3 times of GI50 incubated for 15 hrs by phase contrast microscopy; type: functional, cell-based
NCI-H460 [6] = test: Induction of mitotic arrest in human NCI-H460 cells assessed as condensed chromosome at 3 times of GI50 incubated for 15 hrs by DAPI staining based phase contrast microscopy; type: functional, cell-based
How it was run: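 NCI-H460 treated 15 h at 3×GI50; DAPI staining of DNA viewed to detect condensed chromosomes of mitotic cells.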

NCI-H460 [7] = test: Induction of mitotic arrest in human NCI-H460 cells assessed as mitotic index at 3 times of GI50 incubated for 15 hrs by DAPI staining based phase contrast microscopy (reference value: 11.3 %); type: functional
NCI-H460 [8] = test: Induction of mitotic arrest in human NCI-H460 cells assessed as abnormal mitotic spindle morphology at 3 times of GI50 incubated for 15 hrs by immunostaining based fluorescence microscopy; type: functional, cell-based
How it was run: (§2)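 NCI-H460 on poly-L-lysine coverslips treated 15 h at 3×GI50; fixed in 2% paraformaldehyde, 0.5% Triton X-100 permeabilization, 10% FBS blocking; mouse anti-α-tubulin (1:2500) then Alexa Fluor 488 secondary (1:1500); DAPI 2 µg/mL. Fluorescence microscopy of spindles; multipolar spindles as percentage of total spindles; mean ± SD, three independent experiments.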

NCI-H460 [9] = test: Induction of mitotic arrest in human NCI-H460 cells assessed as decrease in chromosome align at metaphase plate at 3 times of GI50 incubated for 15 hrs by DAPI staining based fluorescence microscopy; type: functional, cell-based; how it was run: as §2
NCI-H460 [10] = test: Cytotoxicity against human NCI-H460 cells assessed as reduction in cell viability at 25 nM incubated for 48 hrs by MTT assay; type: functional, cell-based
How it was run: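 MTT 0.5 mg/ml in serum-free medium 4 h; formazan dissolved in isopropanol/Triton/HCl 2 h; absorbance 570 nm. Viability relative to untreated cells; mean ± SD of at least three independent experiments.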

NCI-H460 [11] = test: Induction of mitotic arrest in human NCI-H460 cells assessed as accumulation of bright round shape cells at 1 uM incubated for 15 hrs by phase contrast microscopy; type: functional, cell-based
NCI-H460 [12] = test: Induction of mitotic arrest in human NCI-H460 cells assessed as mitotic index 1 uM incubated for 15 hrs by DAPI staining based phase contrast microscopy (reference value: 11.3 %); type: functional

SMILES | GI50 (MCF7) [µM] | GI50 (NCI-H460 [2]) [µM] | log Kp [3] | logP at 0.5 h [4] | GI50 [1] [µM] | Activity (NCI-H460 [5]) | Activity (NCI-H460 [6]) | Activity (NCI-H460 [7]) | Activity (NCI-H460 [8]) | Activity (NCI-H460 [9]) | Activity (NCI-H460 [10]) | Activity (NCI-H460 [11]) | Activity (NCI-H460 [12]) [%]
COc1cc(C2OC2C(=O)c2cc(C)cs2)cc(OC)c1OC (stereo not drawn) | 14 | 16.9 | 3.75 | 2.5 | 6.63 | – | – | – | – | – | – | – | –
COc1cc(-c2cc(-c3cc(C)cs3)n[nH]2)cc(OC)c1OC | 16.3 | 16.1 | 4.04 | 3.27 | 16.1 | – | – | – | – | – | – | – | –
Cc1csc(C(=O)/C=C/c2cc(Cl)cc(Cl)c2)c1 | 12.2 | 11.8 | 4.43 | 4.67 | 7.14 | – | – | – | – | – | – | – | –
Cc1csc(C(=O)/C=C/c2ccc(Cl)c(Cl)c2)c1 | 22.5 | 15.5 | 2.8 | 4.65 | 12.1 | – | – | – | – | – | – | – | –
O=C(/C=C/c1cc(Cl)cc(Cl)c1)c1cccs1 | 11.7 | 8.34 | 4.33 | 4.38 | 5.38 | – | – | – | – | – | – | – | –
COc1cc(/C=C/C(=O)c2cccs2)cc(OC)c1 | 7.7 | 7.12 | 3.41 | 3.14 | 4.15 | – | – | – | – | – | – | – | –
COc1cc(OC)c(OC)cc1/C=C/C(=O)c1cc(C)cs1 | 10.1 | 7.48 | 3.6 | 3.31 | 6.96 | – | – | – | – | – | – | – | –
CC(=O)O[C@H]1C(=O)[C@@]2(C)[C@H]([C@H](OC(=O)c3ccccc3)[C@]3(O)C[C@H](OC(=O)[C@H](O)[C@@H](NC(=O)c4ccccc4)c4ccccc4)C(C)=C1C3(C)C)[C@]1(OC(C)=O)CO[C@@H]1C[C@@H]2O | – | – | – | – | – | – | – | – | – | – | inactive | – | –
COc1cc(/C=C/C(=O)c2cc(C)cs2)cc(OC)c1 | 4.28 | 4.44 | 3.52 | 3.43 | 3.33 | – | – | – | – | – | – | – | –
COC(=O)Nc1nc2cc(C(=O)c3cccs3)ccc2[nH]1 [NOCODAZOLE] | – | – | – | – | – | – | – | – | – | – | – | Active | 73.1
COc1cc(OC)c(OC)cc1/C=C/C(=O)c1ccc(OC)c(OC)c1 | 8.52 | 8.74 | 3.35 | 3.24 | 7.1 | – | – | – | – | – | – | – | –
COc1ccc(C(=O)/C=C/c2ccc(Cl)c(Cl)c2)cc1OC | 15.1 | 27.7 | 3.14 | 4.52 | 4.14 | – | – | – | – | – | – | – | –
O=C(/C=C/c1ccc(Cl)c(Cl)c1)c1cccs1 | 12.1 | 8.44 | 2.77 | 4.35 | 7.25 | – | – | – | – | – | – | – | –

Second part, led by results:

GI50 (MCF7) [µM] | GI50 (NCI-H460 [2]) [µM] | log Kp [3] | logP at 0.5 h [4] | SMILES | GI50 [1] [µM] | Activity (NCI-H460 [5]) | Activity (NCI-H460 [6]) | Activity (NCI-H460 [7]) | Activity (NCI-H460 [8]) | Activity (NCI-H460 [9]) | Activity (NCI-H460 [10]) | Activity (NCI-H460 [11]) | Activity (NCI-H460 [12]) [%]
3.26 | 3.02 | 3.54 | 3.29 | COc1cc(/C=C/C(=O)c2cc(C)cs2)cc(OC)c1OC | 3.21 | – | – | – | – | – | – | – | –
6.89 | 6.61 | 3.68 | 4.19 | COc1cc(/C=C/C(=O)c2cc3ccccc3s2)cc(OC)c1OC | 6.9 | Active | Active | 25.8 - 49.37% | Active | Active | – | – | –
59.9 | 61.8 | 2.8 | 2.51 | COc1cc(C2OC2C(=O)c2cccs2)cc(OC)c1OC (stereo not drawn) | 38.5 | – | – | – | – | – | – | – | –
13.2 | 8.95 | 3.51 | 3.27 | COc1ccc(/C=C/C(=O)c2ccc(OC)c(OC)c2)cc1OC | 3.81 | – | – | – | – | – | – | – | –
23.9 | 17.8 | 3.62 | 3.07 | COc1ccc(/C=C/C(=O)c2cccs2)cc1OC | 17.8 | – | – | – | – | – | – | – | –
5.95 | 5.06 | 3.49 | 2.99 | COc1cc(/C=C/C(=O)c2cccs2)cc(OC)c1OC | 3.63 | – | – | – | – | – | – | – | –
3.97 | 5.6 | 3.3 | 3.22 | COc1ccc(C(=O)/C=C/c2cc(OC)c(OC)c(OC)c2)cc1OC | 2.89 | – | – | – | – | – | – | – | –
> 37.5 | > 37.5 | 3.16 | 2.99 | COc1cc(-c2cc(-c3cccs3)n[nH]2)cc(OC)c1OC | > 37.5 | – | – | – | – | – | – | – | –
10.8 | 15.3 | 3.72 | 3.4 | COc1ccc(/C=C/C(=O)c2cc(C)cs2)cc1OC | 11.3 | – | – | – | – | – | – | – | –
12.6 | 13.6 | 3.49 | 3.02 | COc1cc(OC)c(OC)cc1/C=C/C(=O)c1cccs1 | 11.1 | – | – | – | – | – | – | – | –
9.75 | 8.35 | 4.29 | 3.22 | COc1cc(/C=C/C(=O)c2cc3cccc(O)c3o2)cc(OC)c1OC | 8.57 | Active | Active | 25.8 - 49.37% | Active | Active | – | – | –
6.49 | 10.8 | 3.29 | 3.35 | COc1cc(/C=C/C(=O)c2ccc(OC)c(OC)c2)cc(OC)c1 | 3.45 | – | – | – | – | – | – | – | –
8.41 | 9.61 | 4.1 | 4.54 | COc1ccc(C(=O)/C=C/c2cc(Cl)cc(Cl)c2)cc1OC | 4.51 | – | – | – | – | – | – | – | –
